Test results: ChEMBL document CHEMBL1156641, “Linear and cyclic C18 terpenoids from the southern Australian marine brown alga Cystophora moniliformis” (J Nat Prod, 2008)
Calls of active or inactive are those of the source. The rule behind the calls is not given here.

Columns and labels:
[1] = test system: Trichophyton mentagrophytes; assay: […] activity against Trichophyton mentagrophytes ATCC 28185 assessed as zone of inhibition; type: functional
Method in brief: (§1)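 Disk diffusion: fungal inoculum of known concentration mixed into potato dextrose or Mueller Hinton agar and poured as a lawn. Samples at 1 mg/mL were applied to 6 mm filter paper disks, solvent evaporated, and disks placed on the seeded agar with solvent and positive controls. After incubation, the zone of inhibition outside the disk was measured as radius in mm.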

P388 = assay: Antitumor activity against mouse P388 cells after 72 hrs by MTT assay; type: functional, cell-based; conditions: P388, 72 h
Method in brief: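 P388 murine leukemia cells were incubated 72 h with a 2-fold dilution series of sample, tested from 1 mg/mL. Growth was read by MTT reduction to formazan (absorbance) relative to untreated control cells. The concentration giving 50% growth reduction is reported as IC50.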

[2] = test system: Trichophyton mentagrophytes; assay: […] activity against Trichophyton mentagrophytes ATCC 28185 assessed as zone of inhibition at 1 mg/mL; type: functional, organism-based; method in brief: as §1

SMILES	inhibition zone (IZ) [1]	IC50 (P388)	Activity [2]
COC(C)(C)[C@H](O)CC/C(C)=C/CC/C(C)=C/CCC(C)=O	1 mm	> 40 µM	inactive
CC(=O)CC/C=C(\C)CC/C=C(\C)CC[C@@H](O)C(C)(C)O	1 mm	> 40 µM	inactive
CC(=O)CC/C=C(\C)CC[C@H]1C(C)(C)[C@@H](O)CC[C@]1(C)O [MONILIFORMINOL A]	1 mm	> 40 µM	inactive
C=C(C)[C@H](O)CC/C(C)=C/CC/C(C)=C/CCC(C)=O	1 mm	> 40 µM	inactive
CC(=O)CC/C=C(\C)CC/C=C(\C)CC/C=C(/C)CO	1 mm	> 40 µM	inactive
CC(=O)CC/C=C(\C)CCC1=C(C)CC[C@H](O)C1(C)C	1 mm	> 40 µM	inactive
CC(=O)CC/C=C(\C)CC[C@H]1C(C)(C)[C@@H](O)CC[C@@]1(C)O [MONILIFORMINOL B]	1 mm	> 40 µM	inactive
